Data on one compound can be found in ChEMBL document CHEMBL4028848, “Discovery of N-{4-[5-(4-Fluorophenyl)-3-methyl-2-methylsulfanyl-3H-imidazol-4-yl]-pyridin-2-yl}-acetamide (CBS-3595), a Dual p38α MAPK/PDE-4 Inhibitor with Activity against TNFα-Related Diseases” (J Med Chem, 2017).

Series [1] is filed under the species Homo sapiens. In words: Inhibition of PDE4 in human U937 cells assessed as [3H]cAMP hydrolysis at 1 uM relative to control. Format: cell-based.
Series [2] is filed under the species Homo sapiens. Kind of series: Inhibition of PDE4 in LPS-stimulated human whole blood assessed as decrease in leukotriene B4 level in plasma.
The next series deals with Rattus norvegicus. In words: In vivo inhibition of P38 MAPKalpha in Lewis rat assessed as decrease in LPS-stimulated TNFalpha level in serum at 10 mg/kg, po pretreated for 1 hr followed by LPS addition measured after 1.5 hrs post dose relative to control. Format: functional. A digest of the protocol:
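Lewis rats, n = 8/group: females dosed orally at 10 mg/kg at −1, −3 or −5 h relative to LPS challenge, plus one male group dosed at −1 h. Male and female vehicle controls were given at −1 h. Serum TNFα was measured after LPS and compared with vehicle.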

A short description of series [3]: Cmax in human at 0.5 mg, po administered as single dose. Further details: dose 0.5 mg, route oral. The conditions noted are these: in vivo. Format: ADME, organism-based.
Series [4] relates to Homo sapiens. Kind of series: Cmax in human assessed as roflumilast N-oxide formation at 0.5 mg, po administered as single dose. In kind it is ADME, organism-based. Further details: dose 0.5 mg, route oral. Conditions: in vivo.
Series [5] in a line: AUC (infinity) in human at 0.5 mg, po administered as single dose. In kind it is ADME, organism-based. Also on record: dose 0.5 mg, time infinity, route oral. Conditions: in vivo.
Series [6] relates to Homo sapiens. In words: AUC (infinity) in human assessed as roflumilast N-oxide formation at 0.5 mg, po administered as single dose. In kind it is ADME, organism-based. Also on record: dose 0.5 mg, route oral, time infinity. Conditions: in vivo.
Series [7] is described as follows: Fraction unbound in human plasma. Format: ADME, cell-free. A digest of the protocol: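 Plasma protein binding measured in human, Sprague–Dawley rat and Cynomolgus monkey plasma at 1, 10 and 30 μM compound. Reported as unbound fraction (%).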

The inhibition is the relative decrease from the control value, in per cent. For orientation: inhibition in vivo means the percentage by which the read-out fell short of the control. In general, Cmax refers to the maximum level reached in the sampled fluid or tissue. One may read the AUC(0-inf) as the area under the concentration-time curve extrapolated to infinity. The AUC is the area under the concentration-time curve, a measure of exposure. For orientation: fraction unbound means free concentration divided by total concentration. A lower fraction unbound goes with little free substance.

On to `O=C(Nc1c(Cl)cncc1Cl)c1ccc(OC(F)F)c(OCC2CC2)c1` [ROFLUMILAST], for which the inhibition is 94% in the series listed under Homo sapiens [1] and “Dose-dependent effect” in the series filed under Homo sapiens [2]. Moreover, the inhibition in vivo at 10 mg/kg in the series on Rattus norvegicus was 67%. The Cmax in series [3] was determined as 0.0131 µM; with Homo sapiens [4], 0.0224 µM. Besides, in series [5], the AUC(0-inf) came out at 86.8 nM·h. Besides, the AUC with Homo sapiens [6] worked out at 837.9 nM·h. The compound further had a fraction unbound in series [7] of 0.02.
